Experimental findings from ChEMBL document CHEMBL4002582, “Bioactive Terpenoids from Salvia plebeia: Structures, NO Inhibitory Activities, and Interactions with iNOS” (J Nat Prod, 2016) are described below.

The test system of data set [1] is BV-2. The data set can be described thus: Antiinflammatory activity in mouse BV2 cells assessed as inhibition of LPS-induced nitric oxide production incubated for 24 hrs by Griess assay. It counts as functional, cell-based. The conditions noted are these: BV-2, 24 h. In outline: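 NO output from murine microglial BV-2 cells was stimulated with lipopolysaccharide. IC50 values were derived from the inhibition of LPS-induced NO generation, and results come from three experiments. 2-Methyl-2-thiopseudourea sulfate (SMT) was the positive control.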

The test system of data set [2] is BV-2. The data set can be described thus: Cytotoxicity against mouse BV2 cells assessed as effect on cell survival by MTT assay. It counts as cell-based.

The term IC50 denotes the point on the concentration scale where inhibition reaches its midpoint.

As to `CSC(=N)N`, in the data set with BV-2 [1], the IC50 stood at 2.9 µM.

Take `CC(C)c1cc2c(c(O)c1O)C[C@@]1(O)CCCC(C)(C)[C@@H]1CC2`: in the data set on BV-2 [1], the IC50 was determined as 10.6 µM. For the same compound, the Activity result in the data set on BV-2 [2] is on record as “Non-Toxic”.

On to `CC1=CC[C@@H]2[C@@H]3C[C@H]1[C@@]2(C)[C@@H](O)C[C@@H]3C(C)C`, for which the IC50 with BV-2 [1] amounted to 92.9 µM. In the data set on BV-2 [2], the Activity result is “Non-Toxic”.

Consider `CC(=O)O[C@H]1CC(C)(C)C2=C(O)C(=O)c3cc(C(C)C)c(O)c(O)c3[C@@]2(C)C1`, for which the IC50 in the data set with BV-2 [1] was found to be 26.5 µM. Further, the Activity result in the data set with BV-2 [2] is listed as “Non-Toxic”.

Turning to `CO[C@H]1O[C@H]2CC[C@@]13c1c(cc(C(C)C)c(O)c1O)CC[C@H]3C2(C)C`, the 50% inhibitory concentration (IC50) in the data set on BV-2 [1] was more than 30 µM. Moreover, the Activity entry with BV-2 [2] is listed as “Non-Toxic”.

Regarding `CC(=O)O[C@H]1CC(C)(C)[C@@H]2C[C@@H]3OC[C@@]2(C1)c1c3cc(C(C)C)c(O)c1O`, in the data set on BV-2 [1], the IC50 was more than 30 µM. Also, the Activity result with BV-2 [2] is “Non-Toxic”.

As to `CC(=O)OC[C@@]1(O)CC[C@@H]2[C@H]([C@H]3[C@H]1CC[C@]3(C)O)C2(C)C`, the IC50 in the data set on BV-2 [1] came to 47.6 µM. Besides, the Activity entry with BV-2 [2] is given as “Non-Toxic”.

Turning to `CC(=O)[C@H]1CC[C@@H]2[C@@H]1[C@H](C(C)C)CC[C@@]2(C)O`, in the data set on BV-2 [1], the 50% inhibitory concentration (IC50) came to 38.9 µM. The Activity entry in the data set with BV-2 [2] was “Non-Toxic”.

Take `CC(C)C1=C[C@@]23CC[C@H]4C(C)(C)C[C@H](O)C[C@]4(CO2)C3=C(O)C1=O`: the IC50 in the data set on BV-2 [1] turned out to be 14.8 µM. Also, the Activity entry with BV-2 [2] is reported as “Non-Toxic”.

As for `CC(=O)O[C@H]1CC(C)(C)[C@@H]2CC[C@@]34C=C(C(C)C)C(=O)C(O)=C3[C@@]2(CO4)C1`, the IC50 with BV-2 [1] stood at 5.7 µM. The Activity result with BV-2 [2] was “Non-Toxic”.

Turning to `CC(C)C1=CC[C@@]2(C)[C@H](O)CC[C@](C)(O)[C@@H]2C1` [OPLODIOL], the IC50 in the data set on BV-2 [1] was 63.5 µM. Further, the Activity result with BV-2 [2] is “Non-Toxic”.
